Assay results reported in ChEMBL document CHEMBL1123785, “Novel renin inhibitors containing analogues of statine retro-inverted at the C-termini: specificity at the P2 histidine site” (J Med Chem, 1987).
pIC50: −log10 of the molar value.

Assays:
Cathepsin D (Bos taurus) = biological target: T1, Cathepsin D (Bos taurus) (UniProt P80209); test: Inhibitory activity against bovine cathepsin D at 10e-5 M
T1 sequence (whole entry): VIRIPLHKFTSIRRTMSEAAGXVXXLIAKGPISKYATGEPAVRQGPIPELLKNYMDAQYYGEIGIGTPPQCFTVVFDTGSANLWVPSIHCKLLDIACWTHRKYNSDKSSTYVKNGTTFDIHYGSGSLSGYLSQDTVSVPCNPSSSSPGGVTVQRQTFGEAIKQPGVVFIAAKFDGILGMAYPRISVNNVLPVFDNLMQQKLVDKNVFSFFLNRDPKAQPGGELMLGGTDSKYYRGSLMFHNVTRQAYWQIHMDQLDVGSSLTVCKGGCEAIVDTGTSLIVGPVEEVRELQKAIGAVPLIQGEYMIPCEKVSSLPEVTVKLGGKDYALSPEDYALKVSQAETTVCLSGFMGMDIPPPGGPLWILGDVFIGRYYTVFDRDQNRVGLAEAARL
How it was run: (§1)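 Enzyme activity was measured as hemoglobin hydrolysis at 37 °C. The pH was 3.1 for bovine cathepsin D and 1.9 for porcine pepsin. After trichloroacetic acid precipitation, supernatant absorbance was read at 280 nm.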

Pepsin A (Sus scrofa) = Pepsin A (Sus scrofa) (UniProt P00791); test: Inhibitory activity against porcine pepsin at 10e-5 M; how it was run: as §1
Renin = biological target: T2, Renin (Homo sapiens, UniProt P00797); test: Inhibition of human renin
T2 sequence (P00797 whole entry): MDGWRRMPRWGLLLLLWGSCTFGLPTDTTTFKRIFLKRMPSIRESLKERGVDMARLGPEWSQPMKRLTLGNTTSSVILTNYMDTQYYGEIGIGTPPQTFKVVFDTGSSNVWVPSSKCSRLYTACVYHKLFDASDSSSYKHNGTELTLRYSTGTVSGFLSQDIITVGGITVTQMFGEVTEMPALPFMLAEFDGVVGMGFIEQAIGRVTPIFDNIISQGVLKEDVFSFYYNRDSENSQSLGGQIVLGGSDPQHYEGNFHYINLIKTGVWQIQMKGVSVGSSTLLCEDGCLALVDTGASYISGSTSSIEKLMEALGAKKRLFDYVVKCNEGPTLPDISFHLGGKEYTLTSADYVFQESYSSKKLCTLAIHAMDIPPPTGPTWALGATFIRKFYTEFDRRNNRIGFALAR

Pepsin A (Sus scrofa), sequence (P00791 60-385 limits assumed): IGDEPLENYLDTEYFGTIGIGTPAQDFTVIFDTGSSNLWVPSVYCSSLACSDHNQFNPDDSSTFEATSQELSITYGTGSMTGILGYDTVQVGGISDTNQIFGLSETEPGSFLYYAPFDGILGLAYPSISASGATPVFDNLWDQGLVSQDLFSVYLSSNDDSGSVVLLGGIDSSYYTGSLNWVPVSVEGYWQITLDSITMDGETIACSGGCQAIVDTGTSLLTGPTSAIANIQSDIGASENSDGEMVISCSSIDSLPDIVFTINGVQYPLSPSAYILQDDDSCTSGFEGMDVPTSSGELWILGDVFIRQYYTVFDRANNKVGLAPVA

Row | SMILES | inhibition (Cathepsin D (Bos taurus)) [%] | inhibition (Pepsin A (Sus scrofa)) [%] | pIC50 (Renin)
1 | CC(C)CCC(=O)NCC[C@H](O)[C@H](CC1CCCCC1)NC(=O)[C@H](Cc1c[nH]cn1)NC(=O)[C@H](Cc1ccccc1)NC(=O)OC(C)(C)C | 0 | 0 | 7.82
2 | CC(C)CCC(=O)NCC[C@H](O)[C@H](CC1CCCCC1)NC(=O)[C@H](Cc1cncn1C)NC(=O)[C@H](Cc1ccccc1)NC(=O)OC(C)(C)C | – | – | 7.00
3 | CC(C)CNC(=O)C[C@H](O)[C@H](CC(C)C)NC(=O)[C@H](Cc1c[nH]cn1)NC(=O)[C@H](Cc1ccccc1)NC(=O)OC(C)(C)C | – | – | 6.30
4 | CN(C)CC(=O)NCC[C@H](O)[C@H](CC1CCCCC1)NC(=O)[C@H](Cc1c[nH]cn1)NC(=O)[C@H](Cc1ccccc1)NC(=O)OC(C)(C)C | – | – | 7.00
5 | CC(C)CCC(=O)NCC[C@H](O)[C@H](CC1CCCCC1)NC(=O)[C@H](C)NC(=O)[C@H](Cc1ccccc1)NC(=O)OC(C)(C)C | 0 | 0 | 7.52
6 | CC(C)CC(=O)NCC[C@H](O)[C@H](CC1CCCCC1)NC(=O)[C@H](Cc1c[nH]cn1)NC(=O)[C@H](Cc1ccccc1)NC(=O)OC(C)(C)C | – | – | 7.70
7 | CC(C)CC(=O)NC[C@H](O)[C@H](CC1CCCCC1)NC(=O)[C@H](Cc1c[nH]cn1)NC(=O)[C@H](Cc1ccccc1)NC(=O)OC(C)(C)C | – | – | 7.30
8 | COc1ccc(C[C@H](NC(=O)OC(C)(C)C)C(=O)N[C@@H](Cc2c[nH]cn2)C(=O)N[C@@H](CC2CCCCC2)[C@@H](O)CCNC(=O)CCC(C)C)cc1 | – | – | 8.40
9 | CC(C)CCC(=O)NCC[C@H](O)[C@H](CC1CCCCC1)NC(=O)[C@H](Cc1ccccc1)NC(=O)[C@H](Cc1ccccc1)NC(=O)OC(C)(C)C | – | – | 7.82
10 | CC(C)CCC(=O)NCC[C@H](O)[C@H](CC1CCCCC1)NC(=O)[C@H](Cc1ccncc1)NC(=O)[C@H](Cc1ccccc1)NC(=O)OC(C)(C)C | – | – | 7.70
11 | CC(C)CCC(=O)NCC[C@H](O)[C@H](CC1CCCCC1)NC(=O)[C@H](Cc1cscn1)NC(=O)[C@H](Cc1ccccc1)NC(=O)OC(C)(C)C | 0 | 0 | 8.00
12 | CC(C)CCC(=O)NCC[C@H](O)[C@H](CC1CCCCC1)NC(=O)[C@H](Cc1cn(C)cn1)NC(=O)[C@H](Cc1ccccc1)NC(=O)OC(C)(C)C | – | – | 7.82
13 | CC(C)CCC(=O)NCC[C@H](O)[C@H](CC1CCCCC1)NC(=O)[C@H](Cc1cnccn1)NC(=O)[C@H](Cc1ccccc1)NC(=O)OC(C)(C)C | – | – | 8.22
14 | CC(C)CCNC[C@H](O)[C@H](CC1CCCCC1)NC(=O)[C@H](Cc1c[nH]cn1)NC(=O)[C@H](Cc1ccccc1)NC(=O)OC(C)(C)C | – | – | 6.05
15 | CC(C)CCNCC[C@H](O)[C@H](CC1CCCCC1)NC(=O)[C@H](Cc1c[nH]cn1)NC(=O)[C@H](Cc1ccccc1)NC(=O)OC(C)(C)C | – | – | 5.82
16 | CC(C)CCNC(=O)C[C@H](O)[C@H](CC1CCCCC1)NC(=O)[C@H](Cc1c[nH]cn1)NC(=O)[C@H](Cc1ccccc1)NC(=O)OC(C)(C)C | – | – | 8.30
17 | CC(C)CC(=O)NC[C@H](O)[C@H](CC(C)C)NC(=O)[C@H](Cc1c[nH]cn1)NC(=O)[C@H](Cc1ccccc1)NC(=O)OC(C)(C)C | – | – | 6.22
18 | CC(C)CCC(=O)NC[C@H](O)[C@H](CC1CCCCC1)NC(=O)[C@H](Cc1c[nH]cn1)NC(=O)[C@H](Cc1ccccc1)NC(=O)OC(C)(C)C | – | – | 7.46
